These results are taken from ChEMBL document CHEMBL5104104, “Inhibition of N-type calcium ion channels by tricyclic antidepressants - experimental and theoretical justification for their use for neuropathic pain” (RSC Med Chem, 2022).

In this test the target is Voltage-dependent N-type calcium channel subunit alpha-1B (Homo sapiens, UniProt Q00975). Briefly: Inhibition of endogenous human CaV2.2 in human SH-SY5Y cells in presence of nifedipine by Calcium 4 dye based calcium influx fluorescence-imaging assay. In kind it is cell-based. The method, boiled down:
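SH-SY5Y neuroblastoma cells with endogenous Cav2.2, seeded 48 h before assay and loaded with Calcium 4 dye in HEPES buffer pH 7.4 with 0.1% BSA and 10 µM nifedipine (30 min, 37 °C). Compound preincubated 300 s. Channels then opened with 90 mM KCl plus 5 mM CaCl2, fluorescence read 300 s more. 3-fold serial dilutions from 100 µM (1% DMSO). IC50 from concentration–response curves, mean ± SEM, n = 3–5.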

Voltage-dependent N-type calcium channel subunit alpha-1B, sequence (Q00975 whole entry): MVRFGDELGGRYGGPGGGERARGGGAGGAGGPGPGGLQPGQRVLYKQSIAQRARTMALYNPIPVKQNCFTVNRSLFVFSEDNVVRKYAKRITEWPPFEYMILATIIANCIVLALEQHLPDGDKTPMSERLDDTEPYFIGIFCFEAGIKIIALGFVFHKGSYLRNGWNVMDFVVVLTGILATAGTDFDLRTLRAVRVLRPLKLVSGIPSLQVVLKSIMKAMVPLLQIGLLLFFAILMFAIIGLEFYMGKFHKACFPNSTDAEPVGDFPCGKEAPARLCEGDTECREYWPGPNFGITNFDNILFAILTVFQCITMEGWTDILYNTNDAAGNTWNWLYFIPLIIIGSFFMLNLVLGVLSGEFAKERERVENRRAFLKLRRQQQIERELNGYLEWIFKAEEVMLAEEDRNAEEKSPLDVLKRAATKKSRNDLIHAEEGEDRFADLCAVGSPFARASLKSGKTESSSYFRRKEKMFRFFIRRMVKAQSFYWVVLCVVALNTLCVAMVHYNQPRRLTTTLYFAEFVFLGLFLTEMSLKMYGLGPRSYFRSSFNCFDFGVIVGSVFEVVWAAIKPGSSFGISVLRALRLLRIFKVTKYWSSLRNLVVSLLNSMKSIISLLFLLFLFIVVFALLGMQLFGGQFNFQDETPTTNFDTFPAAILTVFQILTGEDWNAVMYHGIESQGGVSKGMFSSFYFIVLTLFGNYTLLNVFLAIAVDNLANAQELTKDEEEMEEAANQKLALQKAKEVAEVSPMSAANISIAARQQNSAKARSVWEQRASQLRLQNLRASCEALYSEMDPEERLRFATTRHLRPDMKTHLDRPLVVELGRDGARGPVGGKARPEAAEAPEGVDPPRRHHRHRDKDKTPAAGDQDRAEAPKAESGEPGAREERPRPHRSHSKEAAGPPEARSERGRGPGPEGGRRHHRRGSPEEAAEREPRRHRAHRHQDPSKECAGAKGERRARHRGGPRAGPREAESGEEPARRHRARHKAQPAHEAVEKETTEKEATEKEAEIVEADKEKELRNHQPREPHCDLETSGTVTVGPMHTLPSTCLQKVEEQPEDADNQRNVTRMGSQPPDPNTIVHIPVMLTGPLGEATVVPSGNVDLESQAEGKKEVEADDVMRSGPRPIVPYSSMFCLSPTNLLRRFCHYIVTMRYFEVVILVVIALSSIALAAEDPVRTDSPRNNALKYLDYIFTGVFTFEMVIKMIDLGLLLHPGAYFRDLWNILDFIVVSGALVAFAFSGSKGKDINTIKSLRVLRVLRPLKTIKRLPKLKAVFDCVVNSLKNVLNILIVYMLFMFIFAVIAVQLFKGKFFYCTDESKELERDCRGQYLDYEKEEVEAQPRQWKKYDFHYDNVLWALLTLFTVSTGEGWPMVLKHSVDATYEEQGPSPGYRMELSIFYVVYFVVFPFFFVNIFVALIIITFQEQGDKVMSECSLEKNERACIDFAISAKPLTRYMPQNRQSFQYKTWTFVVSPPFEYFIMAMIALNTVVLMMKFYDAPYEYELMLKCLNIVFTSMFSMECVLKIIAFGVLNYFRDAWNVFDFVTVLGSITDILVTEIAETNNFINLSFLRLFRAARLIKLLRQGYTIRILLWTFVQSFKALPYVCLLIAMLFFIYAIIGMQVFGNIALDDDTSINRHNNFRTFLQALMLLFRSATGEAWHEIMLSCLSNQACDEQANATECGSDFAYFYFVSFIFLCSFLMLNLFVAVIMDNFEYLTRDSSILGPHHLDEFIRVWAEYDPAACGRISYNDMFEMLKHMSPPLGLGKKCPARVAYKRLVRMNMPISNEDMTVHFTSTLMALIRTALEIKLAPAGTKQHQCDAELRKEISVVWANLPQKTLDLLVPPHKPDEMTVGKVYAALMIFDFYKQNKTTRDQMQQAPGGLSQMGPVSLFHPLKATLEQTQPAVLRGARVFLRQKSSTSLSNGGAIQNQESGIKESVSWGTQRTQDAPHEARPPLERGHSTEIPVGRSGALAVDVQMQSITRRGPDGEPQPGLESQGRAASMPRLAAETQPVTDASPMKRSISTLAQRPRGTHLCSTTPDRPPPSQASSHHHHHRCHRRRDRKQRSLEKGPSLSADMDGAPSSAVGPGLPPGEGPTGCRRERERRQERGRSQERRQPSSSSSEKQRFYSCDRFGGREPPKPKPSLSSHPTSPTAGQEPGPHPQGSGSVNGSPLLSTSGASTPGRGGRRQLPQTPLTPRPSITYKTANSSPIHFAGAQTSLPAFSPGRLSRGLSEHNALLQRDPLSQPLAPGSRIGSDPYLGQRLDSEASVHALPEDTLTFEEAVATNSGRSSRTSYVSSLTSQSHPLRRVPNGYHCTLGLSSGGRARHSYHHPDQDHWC

In the case of `CN(C)CCC=C1c2ccccc2CCc2ccccc21` [AMITRIPTYLINE], the IC50 came to 12 µM. `CNCCC=C1c2ccccc2CCc2ccccc21` [NORTRIPTYLINE]: the half-maximal inhibitory concentration (IC50) came out at 10 µM. For the compound `OCCN1CCN(CCCN2c3ccccc3C=Cc3ccccc32)CC1` [OPIPRAMOL], the IC50 is 24 µM. With `CNCCCC12CCC(c3ccccc31)c1ccccc12` [MAPROTILINE], the half-maximal inhibitory concentration (IC50) stood at 10 µM. In the case of `CNCCCN1c2ccccc2CCc2ccccc21` [DESIPRAMINE], the IC50 was found to be 11 µM. As to `CN(C)CC/C=C1\c2ccccc2COc2ccccc21` [E-DOXEPIN], the IC50 was 18 µM.

Turning to `Clc1ccc2c(c1)C(N1CCNCC1)=Nc1ccccc1O2` [AMOXAPINE], the half-maximal inhibitory concentration (IC50) was 27 µM.

On to `CC(CN1c2ccccc2Sc2ccccc21)N(C)C` (stereo not drawn) [PROMETHAZINE], for which the half-maximal inhibitory concentration (IC50) was found to be 18 µM.

Regarding `CN(C)CCCN1c2ccccc2CCc2ccccc21` [IMIPRAMINE], the IC50 was 22 µM.

`CN(C)CCCN1c2ccccc2CCc2ccc(Cl)cc21` [CLOMIPRAMINE]: the IC50 stood at 9 µM. In the case of `CC(CN(C)C)CN1c2ccccc2CCc2ccccc21` (stereo not drawn) [TRIMIPRAMINE], the IC50 was 11 µM. On to `CN(C)CCC=C1c2ccccc2C=Cc2ccccc21` [CYCLOBENZAPRINE], for which the IC50 was 10 µM. Turning to `CNCCCC1c2ccccc2C=Cc2ccccc21` [PROTRIPTYLINE], the IC50 was found to be 14 µM.

What is called IC50 is the concentration that inhibits the measured activity by half.
